Calls of active or inactive are those of the source. The rule behind the calls is not given here.
Experiments:
[1] = target: T1, Proteasome component C5 (Homo sapiens) (UniProt P20618); assay: Inhibition of caspase like activity of 26S proteasome beta 1 subunit in human U266 cells assessed as residual activity using […] as substrate at 10 uM preincubated for 1 hr followed by substrate addition and measured after 4 hrs by fluorescence assay relative to control; type: cell-based
T1 sequence (whole entry): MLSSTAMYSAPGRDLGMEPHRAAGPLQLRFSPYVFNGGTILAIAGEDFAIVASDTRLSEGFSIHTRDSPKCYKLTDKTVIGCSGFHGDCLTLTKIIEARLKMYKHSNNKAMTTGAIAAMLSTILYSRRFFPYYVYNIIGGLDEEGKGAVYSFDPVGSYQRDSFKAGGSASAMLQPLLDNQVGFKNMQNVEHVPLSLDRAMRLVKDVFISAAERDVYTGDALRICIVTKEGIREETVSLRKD

K562 = assay: Antiproliferative activity against human K562 cells after 72 hrs by calcein AM staining based fluorescence assay; type: functional; settings: K562, 72 h
Outline: (§1)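 Cells treated with three-fold compound dilutions in triplicate for 72 h. Calcein AM added afterwards and live-cell fluorescence read at 485/538 nm (ex/em). GI50, the concentration lethal to 50% of tumour cells, calculated from dose-response curves.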

CCRF-CEM = assay: Antiproliferative activity against human CEM cells after 72 hrs by calcein AM staining based fluorescence assay; type: functional; outline: as §1
[2] = target: Proteasome Macropain subunit (Homo sapiens) (UniProt P49721); assay: Inhibition of trypsin like activity of 26S proteasome beta 2 subunit in human U266 cells assessed as residual activity using […] as substrate at 10 uM preincubated for 1 hr followed by substrate addition and measured after 4 hrs by fluorescence assay relative to control; type: cell-based
Proteasome Macropain subunit (Homo sapiens), sequence (P49721 whole entry): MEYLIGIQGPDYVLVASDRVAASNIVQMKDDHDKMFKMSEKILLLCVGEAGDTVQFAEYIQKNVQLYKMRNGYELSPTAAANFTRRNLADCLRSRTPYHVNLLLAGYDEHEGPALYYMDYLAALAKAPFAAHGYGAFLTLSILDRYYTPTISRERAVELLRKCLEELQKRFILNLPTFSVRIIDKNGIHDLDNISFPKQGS

[3] = target: T2, Proteasome Macropain subunit MB1 (Homo sapiens, UniProt P28074); assay: Inhibition of chymotrypsin-like activity of 26S proteasome beta 5 subunit in human U266 cells using Suc-LLVY-aminoluciferin as substrate after 1 hr by Proteosome-Glo luminescence assay; type: cell-based
T2 sequence (P28074 whole entry): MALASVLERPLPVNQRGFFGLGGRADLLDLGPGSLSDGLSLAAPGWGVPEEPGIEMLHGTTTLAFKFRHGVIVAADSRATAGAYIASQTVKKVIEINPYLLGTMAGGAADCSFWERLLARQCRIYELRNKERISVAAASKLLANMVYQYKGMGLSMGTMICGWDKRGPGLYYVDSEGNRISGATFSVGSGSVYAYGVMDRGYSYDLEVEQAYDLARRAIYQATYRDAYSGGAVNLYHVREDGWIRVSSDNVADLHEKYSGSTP
Outline: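 U266 multiple myeloma cells plated at 20,000 cells/well and exposed to varying compound concentrations for 1 h at 37 °C, in duplicate. 26S proteasome activity measured immediately as luciferase-coupled hydrolysis of the β5 substrate Suc-LLVY-aminoluciferin (Proteasome-Glo), read by luminescence. Activity normalised to untreated cells; IC50 derived from dose-response curves.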

U-266 [4] = assay: Antiproliferative activity against human U266 cells after 72 hrs by calcein AM staining based fluorescence assay; type: functional; settings: U-266, 72 h; outline: as §1
Homo sapiens [5] = species on record: Homo sapiens; assay: Inhibition of proteasome in human U2OS cells stably expressing GFP fused to short degron assessed as increase in GFP accumulation pre-incubated for 1 hr and measured after 9 hrs by live-cell imaging microscopy; type: cell-based
[6] = target: T3, Proteasome Macropain subunit MB1 (Homo sapiens) (UniProt P28074); assay: Inhibition of chymotrypsin like activity of 26S proteasome beta 5 subunit in human U266 cells assessed as residual activity using N-Suc-LLVY-AMC as substrate at 10 uM preincubated for 1 hr followed by substrate addition and measured after 4 hrs by fluorescence assay relative to control; type: cell-based
T3 sequence (whole entry): T2 sequence (P28074 whole entry)

Homo sapiens [7] = species on record: Homo sapiens; assay: Inhibition of proteasome in human U266 cells assessed as increase in accumulation of polyubiquitinated proteins by Western blot analysis; type: cell-based; settings: TDE = time-dependent effect
Outline: (§2)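 Treated U266 cells harvested in Laemmli sample buffer. Proteins separated by SDS-PAGE and electroblotted to nitrocellulose. Membranes blocked, probed overnight with specific primary antibodies, then detected with peroxidase-conjugated secondary antibodies.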

U2OS [8] = assay: Antiproliferative activity against human U2OS cells up to 1 uM after 24 hrs by live-cell imaging microscopic analysis; type: functional, cell-based
Outline: (§3)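 U2OS degron-GFP cells plated at 10,000 cells/well and treated with a range of compound concentrations. Proliferation followed by live-cell time-lapse imaging as percent confluence (occupied image area) over time, up to 72 h.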

Homo sapiens [9] = species on record: Homo sapiens; assay: Inhibition of proteasome in human U266 cells assessed as increase in p27KIP level up to 24 hrs by Western blot method; type: cell-based; outline: as §2
U-266 [10] = assay: Effect on beta-actin protein levels in human U266 cells at 250 nM after 2 to 24 hrs by Western blot analysis; type: ADME, cell-based; settings: u-266, 0.25 µM; outline: as §2
Homo sapiens [11] = species on record: Homo sapiens; assay: Inhibition of proteasome in human U2OS cells stably expressing GFP fused to short degron assessed as increase in GFP accumulation at 200 nM […] by live-cell imaging microscopy; type: cell-based
U-266 [12] = assay: Effect on alpha-tubulin protein levels in human U266 cells at 250 nM after 2 to 24 hrs by Western blot analysis; type: ADME, cell-based; settings: u-266, 0.25 µM; outline: as §2
U2OS [13] = assay: Cytotoxicity against human U2OS cells at 6.25 uM after 16 hrs by live-cell imaging microscopic analysis; type: cell-based; outline: as §3
U2OS [14] = assay: Antiproliferative activity against human U2OS cells up to 1 uM after 48 hrs by live-cell imaging microscopic analysis; type: functional, cell-based; outline: as §3
U-266 [15] = assay: Induction of apoptosis in human U266 cells assessed as PARP1 cleavage at 250 nM after 16 to 24 hrs by Western blot method; type: functional, cell-based; outline: as §2
U2OS [16] = assay: Antiproliferative activity against human U2OS cells at 200 nM after 72 hrs by live-cell imaging microscopic analysis; type: functional, cell-based; outline: as §3
U-266 [17] = assay: Induction of apoptosis in human U266 cells assessed as downregulation of Mcl-1 level at 250 nM after 16 to 24 hrs by Western blot method; type: functional, cell-based; outline: as §2
Homo sapiens [18] = species on record: Homo sapiens; assay: Inhibition of proteasome in human U266 cells assessed as increase in accumulation of polyubiquitinated proteins at 250 nM by Western blot analysis; type: cell-based; settings: TDE = time-dependent effect; outline: as §2
U-266 [19] = assay: Induction of apoptosis in human U266 cells assessed as caspase-7 cleavage at 250 nM after 16 to 24 hrs by Western blot method; type: functional, cell-based; outline: as §2
U-266 [20] = assay: Induction of apoptosis in human U266 cells assessed as increase in caspase-3/7 activity using Ac-DEVD-AMC as substrate at 250 nM by fluorescence assay; type: functional, cell-based; settings: TDE = time-dependent effect
Outline: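 Homogenates clarified at 10,000 × g for 30 min at 4 °C and protein-equalised. Lysates incubated with 100 µM Ac-DEVD-AMC in pH 7.3 PIPES/EGTA/MgCl2/DTT buffer. Fluorescence read at 355/460 nm and normalised to untreated control.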

| Activity [1] | GI50 (K562) | GI50 (CCRF-CEM) | Activity [2] | IC50 [3] | Activity [6] | Compound | GI50 (U-266 [4]) | inhibition (Homo sapiens [5]) | also measured |
| --- | --- | --- | --- | --- | --- | --- | --- | --- | --- |
| > 100% | 1.28 µM | 0.4 µM | 62.3% | 0.168 µM | 29.1% | CC(C)C[C@H](NC(=O)c1cc(Cl)ccc1OCc1ccccc1)C(=O)N[C@@H](Cc1ccccc1)C(=O)NC(C=O)Cc1ccccc1 (some centres undefined) | 0.46 µM | Dose-dependent effect | – |
| 40.2% | 1.04 µM | 0.43 µM | 42.5% | 0.067 µM | 10.6% | CC(C)C[C@@H](C=O)NC(=O)[C@H](Cc1ccccc1)NC(=O)[C@H](CC(C)C)NC(=O)c1cc(Cl)ccc1OCc1ccccc1 | 0.17 µM | Dose-dependent effect | – |
| 66.2% | 1.05 µM | 0.79 µM | 48.4% | 0.197 µM | 27.9% | CC(C)C[C@H](NC(=O)c1cc(Cl)ccc1OCc1ccccc1)C(=O)N[C@@H](CC(C)C)C(=O)NC(C=O)Cc1ccccc1 (some centres undefined) | 0.54 µM | Dose-dependent effect | – |
| > 100% | 1.45 µM | 0.44 µM | 47.2% | 0.11 µM | 25.8% | CC(C)C[C@H](NC(=O)c1cc(Cl)ccc1OCc1ccccc1)C(=O)N[C@@H](Cc1ccccc1)C(=O)N[C@H](C=O)Cc1ccccc1 | 0.4 µM | Dose-dependent effect | – |
| 74.6% | 0.57 µM | 0.28 µM | 81.8% | 0.09 µM | 13.4% | CC(C)CC(C=O)NC(=O)[C@H](Cc1ccccc1)NC(=O)[C@H](CC(C)C)NC(=O)c1cc(Cl)ccc1OCc1ccccc1 (some centres undefined) | 0.15 µM | Dose-dependent effect | Activity (U2OS [8]): inactive; inhibition (Homo sapiens [9]): Dose-dependent effect; Activity (U-266 [10]): Non-Toxic; inhibition (Homo sapiens [11]): Active; Activity (U-266 [12]): Non-Toxic; Activity (U2OS [13]): Toxic; Activity (U2OS [14]): Active; Activity (U-266 [15]): Active; Activity (U2OS [16]): inactive; Activity (U-266 [17]): Active; inhibition (Homo sapiens [18]): Tde; Activity (U-266 [19]): Active; Activity (U-266 [20]): Tde |

Continued, compound first:

| Compound | Activity [1] | GI50 (K562) | GI50 (CCRF-CEM) | Activity [2] | IC50 [3] | Activity [6] | GI50 (U-266 [4]) | inhibition (Homo sapiens [5]) | also measured |
| --- | --- | --- | --- | --- | --- | --- | --- | --- | --- |
| CC(C)C[C@@H](C=O)NC(=O)[C@H](Cc1ccccc1)NC(=O)[C@H](CC(C)C)NC(=O)c1cc(Cl)ccc1O | 28.9% | 2.1 µM | 0.78 µM | 72.6% | 0.237 µM | 27.9% | 0.67 µM | Dose-dependent effect | – |
| CC(C)C[C@H](NC(=O)[C@H](Cc1ccccc1)NC(=O)c1cnccn1)B(O)O [BORTEZOMIB] | 0% | 0.007 µM | 0.001 µM | 86.1% | – | 1.5% | 0.001 µM | – | inhibition (Homo sapiens [7]): Tde |
| CC(C)C[C@H](NC(=O)c1cc(Cl)ccc1O)C(=O)N[C@@H](Cc1ccccc1)C(=O)N[C@H](C=O)Cc1ccccc1 | 73.5% | 6.9 µM | 2.3 µM | 84.2% | 0.74 µM | 71.7% | 2.23 µM | Dose-dependent effect | – |
| CC(C)CC(C=O)NC(=O)[C@H](CC(C)C)NC(=O)[C@H](CC(C)C)NC(=O)c1cc(Cl)ccc1OCc1ccccc1 (some centres undefined) | 39.2% | 0.61 µM | 0.49 µM | 64.2% | 0.099 µM | 10.4% | 0.29 µM | Dose-dependent effect | – |

— ChEMBL document CHEMBL4052623, “Synthesis and antiproteasomal activity of novel O-benzyl salicylamide-based inhibitors built from leucine and phenylalanine” (Eur J Med Chem, 2017)
